Converted amounts (≈) assume the structure as drawn. The source made the active and inactive calls. The calls are words filed in the database; no cut-off is given here.
How the values were obtained:
KB [1] = experiment: Cytotoxicity against human KB cells after 72 hrs by SRB assay; format: functional; details: read-out: ED50 (the source's name)
Procedure, shortened: (§1)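 KB (nasopharyngeal) and HCT-15 (colon) lines kept in RPMI 1640 with 10% FBS at 37 °C, 5% CO2. Log-phase cells were exposed in triplicate to 0.16-20 µg/mL of sample for 72 h. Cell density was read by sulforhodamine staining. ED50 (50% growth inhibition versus control) was estimated from a semilog plot of concentration against percent viable cells. Ellipticine served as positive control.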

HCT-15 [2] = experiment: Cytotoxicity against human HCT-15 cells after 72 hrs by SRB assay; format: functional; details: HCT-15, 72 h, read-out: ED50 (the source's name); procedure, shortened: as §1
KB [3] = experiment: Cytotoxicity against human KB cells up to 20 ug/mL after 72 hrs by SRB assay; format: functional, cell-based; procedure, shortened: as §1
HCT-15 [4] = experiment: Cytotoxicity against human HCT-15 cells at 20 ug/mL after 72 hrs by SRB assay; format: functional, cell-based
Ostrinia nubilalis = experiment: Insecticidal activity against Ostrinia nubilalis larvae after 4 to 6 days; format: functional, organism-based
Procedure, shortened: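 Samples were dissolved in 95% EtOH and mixed into agar-based meridic diet at final 5, 50 and 100 ppm. European corn borer larvae were reared on it at 25 °C, about 80% RH, with a 16:8 light:dark cycle. Mortality and larval weight were recorded every 4-6 days over the growth period. ANOVA with Tukey's multiple range test.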

| Compound | EC50 (KB [1]) [mg/L] | EC50 (HCT-15 [2]) [mg/L] | Activity (KB [3]) | Activity (HCT-15 [4]) | Activity (Ostrinia nubilalis) |
| --- | --- | --- | --- | --- | --- |
| Cc1c2ccncc2c(C)c2c1[nH]c1ccccc12 [ELLIPTECINE] | 0.1 (≈ 0.406 µM) | 0.17 (≈ 0.69 µM) |  |  |  |
| C=C1[C@H](O)C[C@H]2[C@@](C)(COC(C)=O)C[C@H](O)C[C@]2(C)[C@H]1CC/C(C)=C\CO | 19.4 (≈ 51 µM) | 8.7 (≈ 22.9 µM) |  |  |  |
| C=C1[C@H](O)C[C@@H]2[C@](C)(CO)C[C@@H](O)C[C@@]2(C)[C@H]1CC/C(C)=C\CO |  |  | inactive | inactive |  |
| C=C1[C@H](O)C[C@H]2[C@@](C)(COC(C)=O)CC(=O)C[C@]2(C)[C@H]1CC/C(C)=C\CO | 11 (≈ 29.1 µM) | 11 (≈ 29.1 µM) |  |  |  |
| C=C1[C@H](O)C[C@H]2[C@@](C)(COC(C)=O)C[C@H](O)C[C@]2(C)[C@H]1CCC(C)=O |  |  | inactive | inactive |  |
| C=C1[C@H](OC(C)=O)C[C@H]2[C@@](C)(COC(C)=O)C[C@H](O)C[C@]2(C)[C@H]1CC/C(C)=C\COC(C)=O |  |  | inactive | inactive |  |
| C=C1[C@H](O)C[C@H]2[C@@](C)(COC(C)=O)C[C@H](O)C[C@]2(C)[C@H]1CC/C(C)=C\C=O | 11 (≈ 29.1 µM) | 11 (≈ 29.1 µM) |  |  |  |
| C=C1[C@H](O)C[C@H]2[C@@](C)(COC(C)=O)C[C@H](O)C[C@]2(C)[C@H]1CC/C(C)=C\COC(C)=O |  |  | inactive | inactive | Active |

Source: ChEMBL document CHEMBL1157983, “Novel labdane diterpenes from the insecticidal plant hyptis spicigera1” (1999)
